Most compounds without a hit are left out; they make up all but 2.9% or so of the library.
PAX8 inh HTS = lowers PAX8-driven luciferase in RMG-I cells; inhibition, % at 12.6 µM; RMG-I TPO-luciferase reporter, SteadyGlo, 24 h; 1.2% of 360,000 active;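 active = mean replicate inhibition at least 60% with every replicate also reaching 60%; inconclusive = only one of the two criteria is met; inactive = mean below 60% and not all replicates reaching 60%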;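 also: luciferase light reporting Pax8 driven TPO promoter activity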
INS-1E GSIS act = GLuc luminescence reporter in INS-1E cells, primary screen for activators of glucose-dependent secretion of insulin; INS-1E GLuc reporter insulin secretion, 2-3 h; activation, % at 16.6 µM; 0.61% of 370,000 active;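 active = lowest replicate activation of at least 40%, so every replicate reaches that level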
CDK5 inh = inhibitors of human CDK5/p35 kinase; Q00535+Q15078; Recombinant CDK5/p35, ADP-Glo luminescence, 60 min; inhibition, % at 10 µM; 0.01% of 330,000 active;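 active = highest replicate inhibition of at least 50% and at least 75% of replicates reaching 50%; inconclusive = only one of the two criteria met; inactive = both criteria failed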
HIV Env fusion = HIV envelope-mediated fusion inhibition; 1.1% of 360,000 active; inhibition, % at 12.3 µM; HeLa-JRFL Env/CEM21 cell fusion, luciferase;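 active = mean replicate inhibition score of at least 50 and every replicate individually at or above 50; inconclusive = only one of the two criteria met; inactive = mean below 50 and not all replicates reaching 50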
dFosB act = enhances mouse delta FosB homodimer DNA binding | AID 493131 | activation, % at 25 µM | P13346 | purified delta FosB, TAMRA-CDK5 oligo fluorescence polarization; percent of positive-control signal above neutral wells | 0.99% of 340,000 active;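 active = mean activation above about 17%, with every replicate also reaching it, limit read from the data, passing the limit was not always enough; inconclusive = only one of the two conditions met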
Target sequence (P13346 whole entry, looked up): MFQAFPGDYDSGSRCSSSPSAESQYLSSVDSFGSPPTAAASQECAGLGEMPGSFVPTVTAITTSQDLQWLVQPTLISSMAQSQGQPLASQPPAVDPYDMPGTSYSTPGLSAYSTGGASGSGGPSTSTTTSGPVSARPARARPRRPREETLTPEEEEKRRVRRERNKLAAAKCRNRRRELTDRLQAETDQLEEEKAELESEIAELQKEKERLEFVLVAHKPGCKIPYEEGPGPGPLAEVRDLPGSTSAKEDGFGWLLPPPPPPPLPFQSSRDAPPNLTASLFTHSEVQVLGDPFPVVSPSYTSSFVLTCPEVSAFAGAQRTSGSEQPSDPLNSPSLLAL
Cneo AK release = causes C. neoformans cell lysis; adenylate kinase release luminescence, 4 h; normalised: neutral wells 0, clomiphene wells 100; lysis activity, % at 15 µM; 0.2% of 360,000 active; AID 651654;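 active = mean lysis activity across replicates of at least 80%, whatever share of replicates individually reach that level; inactive = mean lysis activity below 80%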
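read-out = cell lysis signal | test system = log-phase Cryptococcus neoformans yeast cells | input = cells at 5 × 10^6 per mL | medium = fresh YPD growth medium | signal = luminescent adenylate kinase detection reagent | timing = 4 h at 37 °C static, read 1 h later | dosing = single dose | controls = Clomiphene as positive lysis control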
Of the large screens only hits and unclear results are named; the others gave an inactive call; [ ] = another dose, or the depositor's remark.

N#CCCN(C(=O)CSc1nc2ccccc2c(=O)[nH]1)c1ccc(F)cc1	HIV Env fusion 81
C=CCC[C@H](Cc1ccc(F)cc1)C(=O)OC[C@@H](Cc1c[nH]c2ccccc12)NC(=O)[C@@H](CC=C)CC(=O)N(CCO)Cc1ccccc1	PAX8 inh HTS 84
C[C@@H]1CCCCO[C@@H](CN(C)CC2CCCCC2)[C@H](C)CN([C@H](C)CO)C(=O)c2cc(NC(=O)Nc3ccc(C(F)(F)F)cc3)ccc2O1	none (no result: CDK5 inh, dFosB act)
COCC(=O)N1C[C@@H]2[C@H](c3ccccc31)[C@H](CO)N2Cc1ccccc1F	none (no result: CDK5 inh, HIV Env fusion, dFosB act)
Cc1cc(C(=O)Nc2cccc3c2O[C@H](CN(C)C(=O)NC(C)C)[C@@H](C)CN([C@@H](C)CO)C3=O)n(C)n1	none (no result: CDK5 inh, HIV Env fusion, dFosB act)
O=C(NC1CCCC1)N1CCCCN2[C@@H](CO)[C@H](c3ccc(/C=C/c4ccccc4)cc3)[C@@H]2C1	none (no result: CDK5 inh, HIV Env fusion, dFosB act)
O=S(=O)(CC(CN1CCCCC1)N1CCCCC1)c1ccccc1 (stereo not given)	PAX8 inh HTS 64
CN(C)CC1CCC/C(=C\c2ccc(OC(=O)c3ccc(Cl)cc3)cc2)C1=O (stereo not given)	HIV Env fusion 60 (no result: PAX8 inh HTS, INS-1E GSIS act, Cneo AK release)
CCOC(=O)C(C)Oc1cccc2c(=O)n(CC(=O)NCc3ccccc3)ccc12 (stereo not given)	PAX8 inh HTS inconclusive
CN1CCN(C(=O)c2cc3c(c(-c4cccc(-c5ccc(C#N)cc5)c4)n2)[C@H](CCO)N([S@@](=O)C(C)(C)C)C3)CC1	none (no result: CDK5 inh, dFosB act)
COCC#Cc1ccc([C@H]2[C@H](CO)N3CCCCN(S(=O)(=O)c4ccc(OC)cc4)C[C@@H]23)cc1	none (no result: CDK5 inh, HIV Env fusion, dFosB act)
COc1ccc(NC(=O)Nc2ccc3c(c2)C(=O)N([C@H](C)CO)C[C@@H](C)[C@@H](CN(C)C(=O)C2CCCCC2)OCCCC[C@@H](C)O3)cc1	none (no result: CDK5 inh, dFosB act)
CCCCNC(=O)N(O)C1N(/N=C/c2ccco2)C(=S)SC1(C)C (stereo not given)	none
C[C@@H](NC(=O)C[C@@H]1CC[C@H]2[C@@H](COC[C@@H](O)CN2C(=O)Nc2ccccc2)O1)c1ccccc1	none (no result: CDK5 inh, HIV Env fusion, dFosB act)
O=C(O)c1ccc(-n2nnnc2SCc2ccccc2F)cc1	INS-1E GSIS act 61.3
CCc1cnc(N2[C@@H](C#N)[C@H](c3ccc(C#Cc4ccccc4F)cc3)[C@@H]2CO)s1	HIV Env fusion 59[16.7 µM] (no result: CDK5 inh, dFosB act)
C[C@@H]1CCCCO[C@@H](CN(C)CC2CCCCC2)[C@@H](C)CN([C@@H](C)CO)C(=O)c2cc(NC(=O)Nc3ccc(C(F)(F)F)cc3)ccc2O1	PAX8 inh HTS 100 (no result: CDK5 inh, dFosB act)
C[C@@H]1CN([C@H](C)CO)C(=O)c2cc(NS(=O)(=O)c3cn(C)cn3)ccc2O[C@H]1CN(C)S(=O)(=O)c1cn(C)cn1	none (no result: CDK5 inh, dFosB act, Cneo AK release)
CN(C[C@H]1[C@@H](c2ccccc2)[C@H](CO)N1C(=O)C1CC1)C(=O)c1ccccn1	none (no result: CDK5 inh, HIV Env fusion, dFosB act)
CCC(=O)Nc1ccc2c(c1)C(=O)N(C)C[C@@H](OC)[C@H](C)CN(CCC(F)(F)F)[C@@H](C)CO2	none (no result: CDK5 inh, dFosB act)
CC(=O)c1cccc(-c2ccc3c(c2)C(C)(Cc2ccccc2C#N)C(=O)N3)c1 (stereo not given)	none (no result: CDK5 inh, dFosB act)
Cc1ccc(NC(=O)CSc2nnc(-c3cccnc3)s2)cc1	INS-1E GSIS act 42
O=C(CCN1CCCCC1)N[C@@H]1CC[C@H](CCn2cc(-c3ccccc3)nn2)O[C@@H]1CO	none (no result: CDK5 inh, dFosB act)
COc1ccc(NC(=O)CNC(=O)C2CCCCC2)cc1OC	none
COc1cccc(Cn2cnc3c(NS(=O)(=O)c4ccc(Cl)cc4Cl)c(C)c(C)cc32)c1	none (no result: INS-1E GSIS act)
Cc1noc(C)c1NC(=O)Nc1ccc2c(c1)C(=O)N([C@@H](C)CO)C[C@@H](C)[C@H](CN(C)C(=O)c1ccccc1)OCCCC[C@H](C)O2	none (no result: CDK5 inh, dFosB act)
CC(C)[C@H]1C/C=C\CCNC(=O)[C@@H](C)CC(=O)N1	none (no result: PAX8 inh HTS, CDK5 inh, HIV Env fusion, dFosB act, Cneo AK release)
COc1ccc(-c2c[n+](CC(=O)N3c4ccccc4Sc4ccccc43)c3n2CCC3)cc1	PAX8 inh HTS 76.0 (no result: Cneo AK release)
CO[C@H]1CN(C)C(=O)c2cc(NC(=O)Cc3ccccc3)ccc2OC[C@@H](C)NC[C@@H]1C	none (no result: CDK5 inh, dFosB act)
COc1ccc(NC(=O)Nc2cccc3c2O[C@@H](CN(C)C(=O)NC(C)C)[C@@H](C)CN([C@@H](C)CO)C3=O)cc1	none (no result: CDK5 inh, dFosB act)
CC[n+]1c(/C=C2\Sc3ccccc3N2C)ccc2cccc(C)c21	PAX8 inh HTS 61, HIV Env fusion 77
COc1cc(/C=C2\SC(=Nc3ccccc3OC)NC2=O)ccc1O	PAX8 inh HTS 71
Nc1ccc(S(=O)(=O)Nc2nccc(/C=C/c3cccc([N+](=O)[O-])c3)n2)cc1	INS-1E GSIS act 70 (no result: CDK5 inh, dFosB act)
CCC(=O)N[C@H]1CC[C@@H](CCNS(=O)(=O)c2ccc(Cl)cc2)O[C@@H]1CO	none (no result: CDK5 inh, dFosB act)
